Results from ChEMBL document CHEMBL4304756, “Second-Generation Tryptamine Derivatives Potently Sensitize Colistin Resistant Bacteria to Colistin” (ACS Med Chem Lett, 2019).
Activity calls are given as the source filed them. The rule behind the calls is not given here.

Tests used:
[1] = test system: Klebsiella pneumoniae; assay: Potentiation of colistin-induced antibacterial activity against Klebsiella pneumoniae 2210291 assessed as colistin MIC at 50 uM incubated for 16 hrs by broth microdilution method (reference value: 1 ug/ml); type: functional; conditions: Klebsiella pneumoniae, 2210291, 16 h
[2] = test system: Acinetobacter baumannii; assay: Potentiation of colistin-induced antibacterial activity against Acinetobacter baumannii 17978 harbouring mcr-1 gene assessed as colistin MIC at 50 uM incubated for 16 hrs by broth microdilution method (reference value: 16 ug/ml); type: functional; conditions: Acinetobacter baumannii, 17978, 16 h
[3] = test system: Acinetobacter baumannii; assay: Potentiation of colistin-induced antibacterial activity against Acinetobacter baumannii 17978 assessed as colistin MIC at 50 uM incubated for 16 hrs by broth microdilution method (reference value: 2 ug/ml); type: functional; conditions: Acinetobacter baumannii, 17978, 16 h
[4] = test system: Escherichia coli; assay: Potentiation of colistin-induced antibacterial activity against Escherichia coli YD626 harbouring mcr-1 gene assessed as colistin MIC at 50 uM incubated for 16 hrs by broth microdilution method (reference value: 8 ug/ml); type: functional; conditions: YD626, 16 h
[5] = test system: Klebsiella pneumoniae; assay: Potentiation of colistin-induced antibacterial activity against Klebsiella pneumoniae 2210291 harbouring mcr-1 gene assessed as colistin MIC at 50 uM incubated for 16 hrs by broth microdilution method (reference value: 16 ug/ml); type: functional; conditions: Klebsiella pneumoniae, 2210291, 16 h
[6] = Hemolytic activity in sheep RBC at 200 uM incubated for 1 hr by UV spectrophotometry; type: ADME, cell-based, Ovis aries, Erythrocyte; conditions: sheep red blood cells (erythrocytes), read-out: Activity
Summary of the method: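 Red blood cells exposed to compound at 200 μM, with percent cell lysis recorded.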

[7] = test system: Escherichia coli; assay: Potentiation of colistin-induced antibacterial activity against Escherichia coli YD626 assessed as colistin MIC at 50 uM incubated for 16 hrs by broth microdilution method (reference value: 1 ug/ml); type: functional; conditions: YD626, 16 h
[8] = test system: Acinetobacter baumannii; assay: Potentiation of colistin-induced antibacterial activity against Acinetobacter baumannii 3941 assessed as reduction in colistin MIC at 20 uM incubated for 16 hrs by broth microdilution method (reference value: 512 ug/ml); type: functional; conditions: Acinetobacter baumannii, 3941, 16 h
[9] = test system: Klebsiella pneumoniae; assay: Potentiation of colistin-induced antibacterial activity against Klebsiella pneumoniae B9 assessed as reduction in colistin MIC at 10 uM incubated for 16 hrs by broth microdilution method (reference value: 512 ug/ml); type: functional; conditions: B9, 16 h
Summary of the method: (§1)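 Colistin MIC was measured against chromosomally colistin-resistant strains (K. pneumoniae B9, C3; A. baumannii 4106, among four strains) with adjuvant at fixed levels from 20 μM down to 7.5 μM. Fold reduction was reported against colistin alone, with the CLSI breakpoint taken as ≤2 μg/mL.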

[10] = test system: Klebsiella pneumoniae; assay: Potentiation of colistin-induced antibacterial activity against Klebsiella pneumoniae B9 assessed as reduction in colistin MIC at 20 uM incubated for 16 hrs by broth microdilution method (reference value: 512 ug/ml); type: functional; conditions: B9, 16 h
[11] = test system: Acinetobacter baumannii; assay: Potentiation of colistin-induced antibacterial activity against Acinetobacter baumannii 17978 harbouring mcr-1 gene assessed as reduction in colistin MIC at 15 uM incubated for 16 hrs by broth microdilution method; type: functional, organism-based
Summary of the method: (§2)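 For the dose-response, colistin MIC was measured against mcr-1 plasmid-bearing E. coli, K. pneumoniae and A. baumannii while the adjuvant concentration was lowered stepwise (30, 15 μM, down to 5 μM). The aim was to find where the MIC rose above the 2 μg/mL CLSI susceptibility breakpoint.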

[12] = test system: Acinetobacter baumannii; assay: Potentiation of colistin-induced antibacterial activity against Acinetobacter baumannii 3941 assessed as reduction in colistin MIC at 15 uM incubated for 16 hrs by broth microdilution method (reference value: 512 ug/ml); type: functional; conditions: Acinetobacter baumannii, 3941, 16 h
[13] = test system: Acinetobacter baumannii; assay: Potentiation of colistin-induced antibacterial activity against Acinetobacter baumannii 4106 assessed as reduction in colistin MIC at 15 uM incubated for 16 hrs by broth microdilution method (reference value: 1024 ug/ml); type: functional; conditions: Acinetobacter baumannii, 4106, 16 h
[14] = test system: Klebsiella pneumoniae; assay: Potentiation of colistin-induced antibacterial activity against Klebsiella pneumoniae 2210291 harbouring mcr-1 gene assessed as reduction in colistin MIC at 15 uM incubated for 16 hrs by broth microdilution method; type: functional, organism-based; summary of the method: as §2
[15] = Cytotoxicity against mouse 4T1 cells assessed as reduction in cell viability incubated for 18 hrs by MTT assay; type: cell-based
Summary of the method: (§3)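 4T1 mouse mammary tumor cells exposed to compound for 18 h, alone or together with colistin at 1 μg/mL. Medium then aspirated and replaced with 0.5 mg/mL MTT in culture medium for colorimetric viability read-out. CT50 taken as the concentration giving 50% cell viability.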

[16] = test system: Klebsiella pneumoniae; assay: Potentiation of colistin-induced antibacterial activity against Klebsiella pneumoniae B9 assessed as reduction in colistin MIC at 5 uM incubated for 16 hrs by broth microdilution method (reference value: 512 ug/ml); type: functional; conditions: B9, 16 h
[17] = test system: Klebsiella pneumoniae; assay: Potentiation of colistin-induced antibacterial activity against Klebsiella pneumoniae B9 assessed as reduction in colistin MIC at 7.5 uM incubated for 16 hrs by broth microdilution method (reference value: 512 ug/ml); type: functional; conditions: B9, 16 h
[18] = Cytotoxicity against mouse 4T1 cells assessed as reduction in cell viability in presence of 1 ug/ml colistin incubated for 18 hrs by MTT assay; type: cell-based; summary of the method: as §3
[19] = test system: Klebsiella pneumoniae; assay: Potentiation of colistin-induced antibacterial activity against Klebsiella pneumoniae C3 assessed as reduction in colistin MIC at 10 uM incubated for 16 hrs by broth microdilution method (reference value: 512 ug/ml); type: functional; conditions: C3, 16 h
[20] = test system: Acinetobacter baumannii; assay: Potentiation of colistin-induced antibacterial activity against Acinetobacter baumannii 3941 assessed as reduction in colistin MIC at 10 uM incubated for 16 hrs by broth microdilution method (reference value: 512 ug/ml); type: functional; conditions: Acinetobacter baumannii, 3941, 16 h
[21] = test system: Acinetobacter baumannii; assay: Potentiation of colistin-induced antibacterial activity against Acinetobacter baumannii 4106 assessed as reduction in colistin MIC at 20 uM incubated for 16 hrs by broth microdilution method (reference value: 1024 ug/ml); type: functional; conditions: Acinetobacter baumannii, 4106, 16 h
[22] = test system: Escherichia coli; assay: Potentiation of colistin-induced antibacterial activity against Escherichia coli YD626 harbouring mcr-1 gene assessed as reduction in colistin MIC at 15 uM incubated for 16 hrs by broth microdilution method; type: functional, organism-based; summary of the method: as §2
[23] = test system: Acinetobacter baumannii; assay: Potentiation of colistin-induced antibacterial activity against Acinetobacter baumannii 4106 assessed as reduction in colistin MIC at 10 uM incubated for 16 hrs by broth microdilution method (reference value: 1024 ug/ml); type: functional; conditions: Acinetobacter baumannii, 4106, 16 h
[24] = test system: Klebsiella pneumoniae; assay: Potentiation of colistin-induced antibacterial activity against Klebsiella pneumoniae C3 assessed as reduction in colistin MIC at 20 uM incubated for 16 hrs by broth microdilution method (reference value: 512 ug/ml); type: functional; conditions: C3, 16 h; summary of the method: as §1
[25] = test system: Klebsiella pneumoniae; assay: Potentiation of colistin-induced antibacterial activity against Klebsiella pneumoniae B9 assessed as reduction in colistin MIC at 15 uM incubated for 16 hrs by broth microdilution method (reference value: 512 ug/ml); type: functional; conditions: B9, 16 h
[26] = test system: Klebsiella pneumoniae; assay: Potentiation of colistin-induced antibacterial activity against Klebsiella pneumoniae C3 assessed as reduction in colistin MIC at 15 uM incubated for 16 hrs by broth microdilution method (reference value: 512 ug/ml); type: functional; conditions: C3, 16 h
[27] = test system: Acinetobacter baumannii; assay: Antivirulence activity in Acinetobacter baumannii 4106 infected Galleria mellonella larvae model assessed as survival rate at 100 mg/kg measured at 24 hrs interval over 4 days; type: functional
Summary of the method: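 A. baumannii 4106 was given to Galleria mellonella larvae at 6 × 10^5 CFU, the lethal inoculum found by dose escalation. Larvae were treated with colistin 50 mg/kg, adjuvant 50 mg/kg, colistin plus adjuvant (50 mg/kg each), or tigecycline 100 mg/kg as positive control. Survival was scored out to day 4.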

[28] = test system: Escherichia coli; assay: Potentiation of colistin-induced antibacterial activity against Escherichia coli YD626 harbouring mcr-1 gene assessed as reduction in colistin MIC at 15 uM incubated for 16 hrs by broth microdilution method (reference value: 8 ug/ml); type: functional; conditions: YD626, 16 h; summary of the method: as §2
[29] = test system: Klebsiella pneumoniae; assay: Potentiation of colistin-induced antibacterial activity against Klebsiella pneumoniae 2210291 harbouring mcr-1 gene assessed as reduction in colistin MIC at 15 uM incubated for 16 hrs by broth microdilution method (reference value: 16 ug/ml); type: functional; conditions: Klebsiella pneumoniae, 2210291, 16 h; summary of the method: as §2
[30] = test system: Acinetobacter baumannii; assay: Potentiation of colistin-induced antibacterial activity against Acinetobacter baumannii 17978 harbouring mcr-1 gene assessed as reduction in colistin MIC at 15 uM incubated for 16 hrs by broth microdilution method (reference value: 16 ug/ml); type: functional; conditions: Acinetobacter baumannii, 17978, 16 h; summary of the method: as §2

For `CCCCc1ccc(NC(=O)NCCc2c[nH]c3ccc(Br)cc23)cc1`, the MIC [1] was 0.5 µg/mL, the MIC [2] was 16 µg/mL and the MIC [3] was 2 µg/mL. For the same compound, the MIC [4] was 8 µg/mL, the MIC [5] was 16 µg/mL and the hemolysis at 1 h, 200 µM [6] was < 2.5%. The MIC [7] was 1 µg/mL.

For `O=C(NCCc1c[nH]c2ccccc12)Nc1cc(Br)cc(Br)c1`, the MIC [1] was 0.5 µg/mL, the MIC [8] was 8 µg/mL and the MIC [9] was 1 µg/mL. For the same compound, the MIC [10] was ≤ 0.25 µg/mL, the MIC [2] was 1 µg/mL and the Activity [11] was “Active”. The MIC [12] was 8 µg/mL, the MIC [13] was 4 µg/mL and the Activity [14] was “Active”. The CC50 at 18 h [15] was 86.2 µM, the MIC [16] was 32 µg/mL and the MIC [17] was 4 µg/mL. It also gave a CC50 at 18 h [18] of 64.2 µM, an MIC [19] of 8 µg/mL and an MIC [3] of 0.5 µg/mL. The MIC [4] was 2 µg/mL, the MIC [20] was 16 µg/mL and the MIC [5] was 1 µg/mL. For the same compound, the MIC [21] was 4 µg/mL, the MIC [7] was 0.25 µg/mL and the Activity [22] was “Active”. For the same compound, the MIC [23] was 8 µg/mL, the MIC [24] was 2 µg/mL and the MIC [25] was 0.5 µg/mL. For the same compound, the MIC [26] was 4 µg/mL.

Compound `CN(C)c1cc(NC(=O)CNC(C)(C)C)c(O)c2c1C[C@H]1C[C@H]3[C@H](N(C)C)C(O)=C(C(N)=O)C(=O)[C@@]3(O)C(O)=C1C2=O` [TIGECYCLINE] has an Activity [27] of 20%.

Compound `O=C(NCCc1c[nH]c2ccc(Br)cc12)Nc1ccc(Cl)c(Cl)c1` has an MIC [1] of 0.5 µg/mL, an MIC [28] of 1 µg/mL and an MIC [8] of 2 µg/mL. The MIC [9] was 1 µg/mL, the MIC [10] was ≤ 0.25 µg/mL and the MIC [2] was 1 µg/mL. For the same compound, the MIC [12] was 4 µg/mL, the MIC [13] was 2 µg/mL and the MIC [16] was 8 µg/mL. The MIC [17] was 2 µg/mL, the MIC [19] was 4 µg/mL and the MIC [29] was 1 µg/mL. For the same compound, the MIC [3] was 0.5 µg/mL, the MIC [4] was 0.5 µg/mL and the MIC [20] was 8 µg/mL. It also gave an MIC [5] of 0.5 µg/mL, an MIC [30] of 1 µg/mL and an MIC [21] of 2 µg/mL. For the same compound, the MIC [7] was 0.25 µg/mL, the MIC [23] was 4 µg/mL and the MIC [24] was 1 µg/mL. For the same compound, the MIC [25] was 0.5 µg/mL and the MIC [26] was 2 µg/mL.
